The list is not random: actives were taken first. Their share in the collection is about 4.8%.
Calb FLC: affects C. albicans growth with fluconazole; C. albicans CaCi-2 (fluconazole-resistant clinical isolate) + fluconazole, Alamar Blue growth, 48 h; growth inhibition, % (test concentration not listed); 300,000 tested, 0.57% active; AID 1979;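 active = growth inhibition above about 58% in most replicates, limit read from the data, passing the limit was not always enough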;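 also: all wells also contain fluconazole at 8 µg/ml as a sub-toxic cotreatment; 0% = median of DMSO wells and 100% = median of geldanamycin control wells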
NALP3 yeast inh: blocks the NALP3 inflammasome reconstituted in yeast; AID 2825; inhibition, % at 10 µM; 330,000 tested, 0.39% active; Yeast reconstituted NLRP3/ASC/caspase-1, beta-gal luminescence, 24 h;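 active = inhibition of 50% or more; inactive = inhibition below 50%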;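 also: plate controls were induced DMSO wells for no effect and uninduced yeast grown without galactose for full effect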
ATG4B inh: inhibitors of human ATG4B cysteine protease; ATG4B cleavage of LC3-PLA2, NBD-HPC fluorescence, 1 h; inhibition, % at 8.33 µM; 340,000 tested, 0.51% active; AID 504462; in the data active = inhibition above about 40%
Target sequence (Q9Y4P1 whole entry, looked up): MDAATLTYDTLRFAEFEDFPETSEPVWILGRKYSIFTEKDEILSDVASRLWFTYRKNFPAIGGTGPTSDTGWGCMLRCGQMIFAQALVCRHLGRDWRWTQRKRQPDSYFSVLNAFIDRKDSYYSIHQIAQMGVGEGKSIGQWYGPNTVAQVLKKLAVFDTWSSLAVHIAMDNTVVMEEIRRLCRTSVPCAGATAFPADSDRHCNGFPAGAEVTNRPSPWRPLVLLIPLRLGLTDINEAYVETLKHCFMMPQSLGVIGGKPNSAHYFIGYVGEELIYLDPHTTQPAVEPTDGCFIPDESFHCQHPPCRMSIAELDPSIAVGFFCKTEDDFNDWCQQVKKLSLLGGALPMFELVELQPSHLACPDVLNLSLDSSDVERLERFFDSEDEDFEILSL
ALR H2O2 inh: human ALR oxidase inhibition via reduced H2O2. P55789. purified ALR, DTT oxidation, H2O2 HRP-luminol luminescence. inhibition, % (test concentration not listed). 290,000 tested, 3.8% active. AID 485317;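 active = mean replicate inhibition above about 79%, with every replicate also reaching it, limit read from the data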
Target sequence (P55789 whole entry, looked up): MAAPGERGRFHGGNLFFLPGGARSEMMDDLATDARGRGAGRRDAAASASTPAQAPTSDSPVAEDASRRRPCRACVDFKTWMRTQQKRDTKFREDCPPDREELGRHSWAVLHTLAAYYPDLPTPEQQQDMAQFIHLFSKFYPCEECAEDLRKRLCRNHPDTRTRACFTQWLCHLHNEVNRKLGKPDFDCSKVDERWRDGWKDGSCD
NALP1 inh: NALP1 inhibition; S. cerevisiae NALP1/ASC/caspase-1 growth, X-gal OD620, 72 h; inhibition, % at 10 µM; 280,000 tested, 0.61% active; AID 2071; in the data active = inhibition mostly above about 24%, no sharp cut-off; inactive = mostly below about 32%
UCH37 DUB inh: human UCH37 deubiquitinating enzyme inhibition. 330,000 tested, 0.33% active. purified proteasome/UCH37, Ub-AMC cleavage fluorescence. Q9Y5K5. inhibition, % (test concentration not listed);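 active = mean inhibition over replicate wells above about 20%, limit read from the data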;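 also: 0% = compound-free wells with enzyme and 100% = wells lacking proteasome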
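Schedule: 30 min plus 25 min, room temperature / Material: human UCH37 within purified proteasomes / Technique: AMC fluorescence intensity at 355/460 nm / Buffer or medium: pH 7.4 Tris-HCl (50 mM) with ovalbumin, ATP-MgCl2, DTT / Controls: wells without proteasome as full block, compound-free enzyme plus substrate as uninhibited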
Active calls of the source: *; i = inactive; ? = inconclusive; . = no result shown.

SMILES | Calb FLC | NALP3 yeast inh | ATG4B inh | ALR H2O2 inh | NALP1 inh | UCH37 DUB inh
O=[N+]([O-])c1cc(C(F)(F)F)ccc1NN=Cc1cc2ccccc2nc1Cl | . | . | . | . | . | 3.0
CCN(CC)S(=O)(=O)c1ccc(N=Nc2cc(C)cc(Br)c2O)cc1 | 25.1 | 0.0 | -2.8 | -10.4 | . | 4.7
CCOc1cc(-c2nc(-c3ccncc3)no2)cc(OCC)c1OCC | ? | -25.3 | -7.5 | -4.6 | 22.0* | 3.6
CCOC(=O)CC(C(C)=NO)c1ccccc1 (configuration not stated) | . | . | . | . | . | -1.7
N[C@@H](Cc1ccccc1)c1nnc(SCc2ccccc2Cl)o1 | -1.1 | -6.6 | 16.4 | 98.4* | 30.5 | 5.1
CCOC(=O)N1CCC(NC(=O)CSCc2nc(-c3ccc(OCC)cc3)oc2C)CC1 | 3.3 | -7.9 | -2.3 | 99.2* | 20.8 | 2.2
CCOC(=O)c1ccc2[nH]c3c(c2c1)CCCC3 | -66.5 | 9.3 | 1.1 | 98.3* | 4.5 | 1.0
Cn1ccsc1=NS(=O)(=O)c1ccc(Br)cc1 | . | . | . | . | . | 0.7
Cc1cc(C)n(CCc2nc(-c3ccc(C)o3)cs2)n1 | 6.2 | 10.6 | -2.3 | 95.2* | 7.7 | 5.8
O=C(Nc1ccc2c(c1)OCO2)N1CCN(c2ccccc2)CC1 | -20.0 | -8.2 | -8.7 | 58.5 | -7.8 | 7.2
CCc1cc(=O)[nH]c(SCc2ccc(C)cc2)n1 | -3.3 | 12.1 | -1.8 | 1.8 | 6.9 | 5.2
COc1cc(/C=N/NC(=O)CNC(=O)c2ccncc2)ccc1O | -6.0 | -0.5 | -2.1 | 98.5* | 3.8 | .
Cc1cc(C)c2nc(N3C(=O)C(O)=C(C(=O)c4ccco4)C3c3cccc(O)c3)sc2c1 (configuration not stated) | . | 12.1 | -5.7 | 99.2* | . | 2.3
Cn1cc(Br)c(C(=O)NN=Cc2cc3ccccc3nc2Cl)n1 | . | . | . | . | . | 4.2
C=CCNC(=S)N=c1scc(C)n1C | . | . | . | . | . | 6.6
Cn1cnnc1SCC(=O)Nc1ccccc1 | 7.8 | 26.7 | 3.7 | -14.6 | -54.6 | 7.8
NC(=S)N/N=C/c1ccc(-c2ccccc2)o1 | 8.8 | 23.5 | -5.3 | 97.9* | 1.6 | .
CCOc1ccc(CCNC(=O)C(O)c2ccccc2)cc1 (configuration not stated) | 5.5 | 8.6 | 0.7 | 98.9* | -3.5 | 0.5
CCOc1ccc(-n2ccnc(SCC(=O)Nc3ccc(CC)cc3)c2=O)cc1 | 27.4 | 32.6 | -1.9 | 98.6* | . | -133.8
Cc1onc(-c2ccccc2)c1C(=O)NN=Cc1ccco1 | . | . | . | . | . | 6.0
O=C(/C=C\Nc1ccc2c(c1)OCO2)c1cccs1 | -8.9 | 15.8 | -3.5 | 96.1* | -9.0 | 1.3
C/C(O)=C/c1nc2ccccc2oc1=O | . | . | . | . | . | 3.3
Cc1cc(O)c(C=NNc2ccc(F)cc2)c(=O)o1 | . | . | . | . | . | 2.2
CN=c1scc(-c2ccccc2F)n1N=Cc1ccc(O)c(O)c1O | . | . | . | . | . | 2.7
COCc1c(C(=O)NN=Cc2ccccn2)nnn1-c1nonc1N | . | . | . | . | . | -2.2
SMILES | Calb FLC | NALP3 yeast inh | ATG4B inh | ALR H2O2 inh | NALP1 inh | UCH37 DUB inh
O=C(/C=C/c1ccc(Br)cc1)NC(=O)c1ccccc1O | ? | -22.4 | -3.1 | 0.2 | 2.2 | 8.1
Cc1cc2oc3cc(NCCC4CCCN4C)ccc3c(=O)c2cc1C (configuration not stated) | 5.6 | 34.5 | 4.3 | 90.8* | . | -478.1
Cc1ccccc1OCC(=O)NNC(=S)NC(=O)c1ccccc1[N+](=O)[O-] | 46.9 | 27.8 | -14.7 | . | 3.0 | 2.5
Cc1cc(C(=O)Nc2nnc(-c3ccccc3)s2)no1 | -1.6 | 19.9 | 1.0 | 93.3* | 11.9 | 4.6
CCN(CC)c1ccc(/C=N/n2c(-c3ccccc3Br)n[nH]c2=S)cc1 | 12.3 | 33.8 | 4.7 | 97.0* | . | .
CCCN1CCC(=O)N([C@H](CSc2ccc(OC)cc2)c2ccccc2)CC1 | -7.8 | 16.7 | 2.9 | 98.0* | -40.4 | -0.1
COc1ccc(CC(=O)OC(C)CN2CCOCC2)cc1 (configuration not stated) | 8.2 | 18.5 | 0.6 | -6.3 | 29.3* | 4.0
Nc1nc(SCC(=O)c2cccc([N+](=O)[O-])c2)n[nH]1 | 36.5 | -0.3 | -6.7 | 82.8* | 22.0 | 1.5
Cc1ccc2nc(-c3ccc(SCC(=O)O)nc3)[nH]c2c1 | 5.2 | 7.8 | -6.8 | 98.5* | -9.2 | i
OC(CN1CCCCC1)Cn1c2ccc(Cl)cc2c2cc(Cl)ccc21 (configuration not stated) | 20.1 | 17.7 | 2.2 | -10.8 | 48.6* | 1.1
O=C(CSc1ncnc2ccccc12)NCC(=O)c1ccccc1 | 9.4 | 7.1 | -11.3 | 96.9* | -2.4 | 1.2
Cc1ccc(S(=O)(=O)N(CC(=O)NN=Cc2cccc(Cl)c2)c2cccc3cccnc23)cc1 | . | . | . | . | . | 4.2
CC(C)Oc1ccc(CNC(=S)NN=Cc2cccnc2)cc1 | . | . | . | . | . | 3.8
O=C(O)/C=C/c1ccc(O)c(O)c1 | -10.5 | 17.7 | -1.8 | 98.2* | 15.5 | 2.8
CC(/C=C/c1ccc2c(c1)OCO2)=NNC(=O)COc1ccc(C)cc1 | . | . | . | . | . | -1.9
O=C(NN=Cc1ccc([N+](=O)[O-])cc1)c1cccnc1 | . | . | . | . | . | 11.5
Cc1ccc(NC(=O)CSc2nc3nc(C)cc(C)c3c(=O)[nH]2)cc1 | 3.4 | 9.5 | -3.1 | -19.7 | -1.4 | 4.7
O=C(CC=NOCc1c(Cl)cccc1Cl)c1ccccc1 | . | . | . | . | . | 7.3
CCN(CC)c1ccc(C2CC(=O)Nc3cc(OC)c(OC)cc32)cc1 (configuration not stated) | -9.0 | 17.1 | -4.0 | 98.4* | -0.1 | 5.9
Cn1ncc(Br)c1C(=O)NN=Cc1cccc(OC2CSC2)c1 | . | . | . | . | . | -0.1
c1ccc(-c2noc(CN3CCN(C(c4ccccc4)c4ccccc4)CC3)n2)cc1 | -1.4 | 6.5 | 1.8 | -3.5 | 8.5 | 2.9
Nc1ccc2nc(N3CCOCC3)sc2c1 | 11.7 | 11.3 | 3.8 | 99.3* | -1.7 | 2.8
CCN(CC)CCn1c(=S)[nH]c2ccc(Cl)cc2c1=O | -17.8 | 23.5 | 2.8 | 89.4* | -12.8 | 3.8
COCCn1c(=O)c2ccccc2c2ccccc2c1=O | -4.5 | -8.1 | -0.3 | 6.1 | -30.4 | 2.8
COc1ccc(NC2CCCN(C(=O)CCn3cccn3)C2)cc1 (configuration not stated) | 2.3 | 10.6 | -0.6 | 98.6* | 5.3 | 2.2
SMILES | Calb FLC | NALP3 yeast inh | ATG4B inh | ALR H2O2 inh | NALP1 inh | UCH37 DUB inh
COc1ccc(-n2c(O)c(/C=N/NS(=O)(=O)c3cccc([N+](=O)[O-])c3)c3ccccc3c2=O)cc1OC | 22.0 | 23.0 | 6.3 | 88.7* | 5.0 | -3.8
C=CCn1c(N)cc(=O)nc1SCC(=O)Nc1ccc(C(=O)OC)cc1 | -2.6 | 0.1 | 0.6 | 98.8* | 15.9 | 1.8
Oc1oc(-c2ccccc2)nc1C=Nc1ccccn1 | . | . | . | . | . | 4.8
O=C(Nc1c(C(=O)Nc2cccc(F)c2)oc2ccccc12)c1ccc2c(c1)OCO2 | 7.3 | 9.5 | -1.2 | -3.3 | 17.6 | -55.5
Cc1ccc(C)c(NC(=O)CCN2CCC(C)CC2)c1 | 3.1 | 7.9 | -0.5 | -16.5 | 7.3 | 6.2
NC(=NOC(=O)CC1CCCCC1)c1cccc([N+](=O)[O-])c1 | . | . | . | . | . | 0.9
CCOc1ccccc1NC(=S)N1CCN(c2ccc(O)cc2)CC1 | -13.9 | -2.2 | 0.5 | 99.0* | -14.3 | -0.8

Screening results as filed in PubChem.
